In general, IC50 refers to the midpoint of a concentration-inhibition curve.

Experiment [1] in a line: Cytotoxicity against human nasopharyngeal carcinoma BM-1. It counts as functional. A digest of the protocol:
(§1)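 XTT-tetrazolium growth assay, cells exposed 72 h to six to seven concentrations per compound. Phenazine methosulfate-XTT added for 6 h at 37 °C, then absorbance read at 450 and 630 nm. IC50 derived from median-effect plot of dose-effect data.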

The nature of experiment [2]: Cytotoxicity against human Glioblastoma multiformi DBTRG. It counts as functional. The essentials: as §1
Experiment [3] concerns HONE1 cell line. Put plainly: Cytotoxicity against human nasopharyngeal carcinoma HONE-1. In kind it is functional, cell-based. A digest of the protocol: as §1
Experiment [4] has as its system Nucleic Acid. Put plainly: Percentage of protein-linked DNA breaks. In kind it is functional. Further details: concentration or dose not given beside the values. The essentials:
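Log-phase cells labeled 24 h with [14C]-thymidine, trypsinized, resuspended at 5 × 10⁵ cells/mL and shaken 1 h at 37 °C in suspension. Drug at 10 μM added for 0.5 h. Protein-linked DNA breaks quantified by potassium-SDS coprecipitation and reported as percentage.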

Experiment [5] concerns TSGH. Put plainly: In vitro cytotoxicity against human TSGH. In kind it is functional, cell-based. A digest of the protocol:
as §1

In experiment [6] the test system is HT-29. As to the kind of experiment: Cytotoxicity against human colon HT-29 cell line. It counts as functional, cell-based. The essentials: as §1
The subject of experiment [7] is HepG2. Put plainly: Cytotoxicity against human hepatoma Hepa-G2. In kind it is functional, cell-based. A digest of the protocol: as §1
Experiment [8] deals with CCRF-CEM. Put plainly: (§2) Cytotoxicity against human T-cell acute lymphocytic leukemia CCRF-CEM. It counts as functional, cell-based. A digest of the protocol: as §1
In experiment [9] the test system is MX1. Put plainly: Cytotoxicity against human Breast carcinoma MX-1. In kind it is functional, cell-based. The essentials: as §1
Experiment [10] relates to CCRF-CEM. The description is as §2. It counts as cell-based. A digest of the protocol: as §1
The subject of experiment [11] is Nucleic Acid. As to the kind of experiment: Percentage of protein-linked DNA breaks; Not determined. In kind it is functional.

Turning to `CN(C)CCNC(=O)c1cc(NC(=O)CCCC(=O)Nc2cc(CO)cc(Nc3c4ccccc4nc4ccccc34)c2)cn1C`, the IC50 was 73300 nM in experiment [1]; 73600 nM in experiment [2]; 39000 nM in [3]; 46800 nM in [5]; more than 100000 nM in experiment [6]; 100000 nM in [7]. The Activity in experiment [4] amounted to 0%.

For the compound `CN(C)CCNC(=O)c1cc(NC(=O)c2cc(NC(=O)CCC(=O)Nc3cc(CO)cc(Nc4c5ccccc5nc5ccccc45)c3)cn2C)cn1C`, the IC50 stood at 8600 nM in experiment [1]; 20000 nM in experiment [2]; 2400 nM in [3]; 4800 nM in experiment [5]; 4400 nM in experiment [6]; 7000 nM in experiment [7]. Also, the Activity in experiment [4] came out at 3.3%.

`CCOC(=O)Nc1cc(CO)cc(Nc2c3ccccc3nc3ccccc23)c1`: the IC50 was 380 nM in experiment [1]; 5000 nM in experiment [2]; 70 nM in experiment [3]; 340 nM in [5]; 480 nM in experiment [6]; 57 nM in experiment [8]. The compound further came in with an IC50 in experiment [7] of 460 nM. In [4], this compound yielded an Activity of 15%.

Regarding `CCOC(=O)Nc1cc(COC(=O)CCCC(=O)Nc2cc(C(=O)Nc3cc(C(=O)NCCN(C)C)n(C)c3)n(C)c2)cc(Nc2c3ccccc3nc3ccccc23)c1`, the IC50 is 156 nM in experiment [9]; 490 nM in experiment [1]; 7500 nM in [2]; 130 nM in experiment [3]; 1200 nM in experiment [5]; 640 nM in experiment [6]. Moreover, the IC50 in experiment [8] turned out to be 2040 nM; in experiment [7] it was 630 nM. For the same compound, in [4], the Activity amounted to 4.2%.

`CN(C)CCNC(=O)c1cc(NC(=O)CCC(=O)Nc2cc(CO)cc(Nc3c4ccccc4nc4ccccc34)c2)cn1C`: the half-inhibitory concentration (IC50) in [1] was 7000 nM; in experiment [2], 8100 nM; in experiment [3] it was 850 nM; in experiment [5] it was 4600 nM; in [6], 1700 nM; in [7] it was 4200 nM. In experiment [4], this compound yielded an Activity of 3.3%.

Regarding `CN(C)CCNC(=O)c1cc(NC(=O)c2cc(NC(=O)CCCC(=O)Nc3cc(CO)cc(Nc4c5ccccc5nc5ccccc45)c3)cn2C)cn1C`, the IC50 in experiment [1] was 77800 nM; in [2] it was more than 100000 nM; in [3], 63900 nM; in experiment [5] it was 36400 nM; in experiment [6], more than 100000 nM; in [7], 68000 nM. Also, the Activity in [4] was determined as 0%.

With `CCOC(=O)Nc1cc(COC(=O)CCCC(=O)Nc2cc(C(=O)NCCN(C)C)n(C)c2)cc(Nc2c3ccccc3nc3ccccc23)c1`, the IC50 came out at 85 nM in experiment [9]; 80 nM in experiment [1]; 400 nM in [2]; 800 nM in [3]; 1200 nM in [5]; 750 nM in [6]. The IC50 in experiment [8] was 17600 nM; in experiment [7], 80 nM. Moreover, in experiment [4], the Activity was determined as 4.6%.

As to `CCOC(=O)Nc1cc(COC(=O)CCC(=O)Nc2cc(C(=O)NCCN(C)C)n(C)c2)cc(Nc2c3ccccc3nc3ccccc23)c1`, the IC50 in experiment [9] came to 39 nM; in [1] it was 80 nM; in [2] it was 800 nM; in experiment [3] it was 60 nM; in [5], 80 nM; in experiment [6] it was 230 nM. In addition, the IC50 in [8] worked out at 6850 nM; in [7], 90 nM. The compound also had an Activity in experiment [4] of 16.5%.

In the case of `CN1CCN(c2ccc3nc(-c4ccc5nc(-c6ccc(OCCCC(=O)Nc7cc(CO)cc(Nc8c9ccccc9nc9ccccc89)c7)cc6)[nH]c5c4)[nH]c3c2)CC1`, the IC50 in experiment [9], in [1], in [2], in experiment [3], in experiment [5] and in [10] was more than 100000 nM each time. Also, the IC50 in experiment [6] and in experiment [7] was more than 100000 nM each time.

Regarding `Nc1cc(CO)cc(Nc2c3ccccc3nc3ccccc23)c1`, the IC50 was 860 nM in experiment [1]; 3500 nM in experiment [2]; 310 nM in [3]; 450 nM in [5]; 880 nM in experiment [6]; 360 nM in [8]. For the same compound, in experiment [7], 1400 nM corresponded to half-maximal inhibition (IC50). In [11], this compound registered an Activity of 10.5%.

Source of the values: ChEMBL document CHEMBL1135825, “Antitumor AHMA linked to DNA minor groove binding agents: synthesis and biological evaluation” (J Med Chem, 2002).
